Screening data deposited in PubChem by several laboratories.
TLR4 MyD88 comp – blocks binding of human TLR4 to MyD88; HeLa CL3-4 TLR4/MyD88 BLA complementation, FRET ratio; inhibition, % at 8.4 µM; O00206+Q99836; actives 0.18% (n = 200,000); in the data active means inhibition above about 25%
TLR9-MyD88 block – blocks human TLR9 binding to MyD88; inhibition, % at 4.98 µM; Q9NR96+Q99836; actives 0.21% (n = 340,000); CHO BLA complementation TLR9-MyD88, CCF4 FRET ratio;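 active means inhibition above the mean over all tested compounds plus 3 SD, cut at about 21% in these data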
Target sequence (Q99836 whole entry, looked up): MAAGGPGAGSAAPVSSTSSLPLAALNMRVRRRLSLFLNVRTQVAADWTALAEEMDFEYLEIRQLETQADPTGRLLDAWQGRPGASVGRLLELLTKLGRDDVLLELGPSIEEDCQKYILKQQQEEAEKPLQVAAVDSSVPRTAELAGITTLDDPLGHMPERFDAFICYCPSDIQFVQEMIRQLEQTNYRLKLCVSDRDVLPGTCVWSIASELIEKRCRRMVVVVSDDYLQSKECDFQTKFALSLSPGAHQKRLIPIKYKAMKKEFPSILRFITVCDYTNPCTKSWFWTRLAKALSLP
Target sequence (Q9NR96 whole entry, looked up): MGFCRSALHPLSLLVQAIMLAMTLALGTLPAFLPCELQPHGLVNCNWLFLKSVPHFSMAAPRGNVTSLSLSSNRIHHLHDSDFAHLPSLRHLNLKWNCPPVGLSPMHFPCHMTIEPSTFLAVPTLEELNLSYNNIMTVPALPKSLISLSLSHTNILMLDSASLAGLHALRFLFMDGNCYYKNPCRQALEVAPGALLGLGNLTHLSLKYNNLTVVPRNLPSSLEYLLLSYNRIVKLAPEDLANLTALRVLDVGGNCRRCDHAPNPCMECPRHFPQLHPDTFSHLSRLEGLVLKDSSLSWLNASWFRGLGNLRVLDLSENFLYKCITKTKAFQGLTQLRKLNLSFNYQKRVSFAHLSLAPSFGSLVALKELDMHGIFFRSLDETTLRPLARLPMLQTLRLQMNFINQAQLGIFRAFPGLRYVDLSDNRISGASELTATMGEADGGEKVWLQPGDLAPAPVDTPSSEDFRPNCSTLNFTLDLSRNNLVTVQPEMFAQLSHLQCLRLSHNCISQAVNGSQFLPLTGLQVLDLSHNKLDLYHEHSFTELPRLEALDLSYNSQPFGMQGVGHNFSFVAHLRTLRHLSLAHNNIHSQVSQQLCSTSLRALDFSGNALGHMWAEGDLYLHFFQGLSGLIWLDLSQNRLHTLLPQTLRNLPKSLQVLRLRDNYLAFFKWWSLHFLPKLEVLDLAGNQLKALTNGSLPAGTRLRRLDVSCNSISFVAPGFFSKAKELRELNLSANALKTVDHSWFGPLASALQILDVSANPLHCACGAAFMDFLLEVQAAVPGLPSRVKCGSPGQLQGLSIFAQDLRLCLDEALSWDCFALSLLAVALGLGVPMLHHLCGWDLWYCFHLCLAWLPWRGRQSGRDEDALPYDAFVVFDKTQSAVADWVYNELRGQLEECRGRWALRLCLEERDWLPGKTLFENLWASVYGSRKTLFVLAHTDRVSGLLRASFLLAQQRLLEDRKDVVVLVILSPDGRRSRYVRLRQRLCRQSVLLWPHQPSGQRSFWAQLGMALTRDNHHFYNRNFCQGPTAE
MC4R barr agon – agonists of human melanocortin 4 receptor (MC4R) beta-arrestin; actives 0.98% (n = 360,000); P32245; activation, % at 8.9 µM; U2OS MC4R beta-arrestin complementation, luminescence; percent of melanotan II response, DMSO zero;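 active means activation above a per-plate cutoff, the mean activation of sample wells on that plate plus 3 SD, cut at about 8% in these data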
beta cell repl – induces beta-cell replication in MIN6 cells; actives 0.29% (n = 330,000); AID 2380; MIN6 cells proliferation, ATPlite luminescence, 48 h; cells starved in 0.2% serum; 100% = growth in 10% serum; proliferation, % at 10 µM;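 active means compounds whose signal lies at least 3.5 SD above the mean of all wells on their plate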
NOD2-RIPK2 inh – NOD2-RIPK2 protein interaction inhibition | O43353 | CHO BLA complementation NOD2-RIPK2, CCF4 ratio | inhibition, % at 4.98 µM | actives 0.38% (n = 360,000) | AID 624267; in the data active means inhibition above about 21%
MC4R antag cAMP – human MC4R antagonism in cAMP assay; MC4R-expressing cells, MTII-stimulated cAMP, LANCE TR-FRET; actives 0.48% (n = 360,000); inhibition, % at 6.5 µM;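 active means inhibition above its plate's cutoff, the mean of tested wells on that plate plus 3 SD, cut at about 29% in these data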
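Assay system: human MC4R-expressing U2OS cells; reagent: Melanotan II stimulation of cells; dosing: 6.5 µM single dose; timing: compound 30 min, challenge 1 h, detection 1 h; signal: TR-FRET cAMP assay; replicates: one well per compound, no replicates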
Of the large screens only hits and unclear results are named; the others gave an inactive call. An excerpt weighted towards active compounds, which were near 2.1% of everything screened.

CCNC(=O)C1(C)CCCN(Cc2ccc(Oc3ccccc3)cc2)C1 (centres undefined)	none (no result: TLR4 MyD88 comp, TLR9-MyD88 block, beta cell repl)
CCCc1ccc(O)c(N=Cc2cc(Br)cc(OCC)c2O)c1	MC4R barr agon 12
Cc1ccc(NC(=O)C2(C)CCN2C2Cc3ccccc3C2)cc1 (centres undefined)	MC4R barr agon 8.4 (no result: TLR4 MyD88 comp, TLR9-MyD88 block, beta cell repl)
O=C(Nc1cc(Br)ccc1O)C1CC(c2ccccc2Cl)=NO1 (centres undefined)	MC4R barr agon 8.6 (no result: TLR4 MyD88 comp)
CCN1C(=O)[C@H]2[C@@H](c3ccc(Cl)cc3)N3C(=O)CN(CC4CC4)C(=O)[C@@]3(C)[C@H]2C1=O	none (no result: TLR4 MyD88 comp)
Cc1cccc(Oc2cnn(C(C)(C)C)c(=O)c2Cl)c1	MC4R barr agon 8.8
CCN1CCC2(CC1)Oc1c(OC)cccc1C1CC(c3cccnc3)=NN12 (centres undefined)	none (no result: TLR4 MyD88 comp, TLR9-MyD88 block)
C#CC(=O)N(c1cccc(OC)c1)C(C(=O)NC1CCCC1)c1cccs1 (centres undefined)	MC4R antag cAMP 35
COc1ccccc1C(CCNCc1ccccc1)c1ccc(OC(C)C)cc1 (centres undefined)	MC4R barr agon 9.0 (no result: TLR4 MyD88 comp)
O=C(CCCC(=O)N(c1ccc2c(c1)OCCO2)C(C(=O)NC1CCCCC1)c1ccc(Cl)cc1)Nc1ccccn1 (centres undefined)	none
C#CCOCCOCCOCCNc1nc(N2CCN(C(=O)CCCCCCCCCCNC(=O)[C@H](CO)n3cc(CCCSC)nn3)CC2)nc(N2CCN(C(=O)CCCCCCCCCCNC(=O)[C@H](CCCN=C(N)N)n3cc(C[C@@H](C)CC)nn3)CC2)n1	NOD2-RIPK2 inh 21, MC4R antag cAMP 53 (no result: TLR4 MyD88 comp)
COc1ccc(CC(=O)Nc2c(C(N)=O)oc3ccccc23)cc1OC	none (no result: TLR4 MyD88 comp)
Brc1ccc(CSc2nccn2-c2ccccc2)cc1	NOD2-RIPK2 inh 22
CN(C)/C=N/c1c(C#N)cnn1-c1ccccc1	none
COC(=O)c1c(NC(C)=O)sc2c1CCN(Cc1ccccc1)C2	none (no result: TLR4 MyD88 comp)
O=C(c1ccccc1)N1N=C(c2cccs2)CC1c1ccccc1O (centres undefined)	MC4R barr agon 8.4 (no result: TLR4 MyD88 comp)
Cc1ccccc1NC(=O)Cc1nc(COC(=O)CCNS(=O)(=O)c2ccccc2)cs1	none (no result: TLR4 MyD88 comp)
O=C(NCCCN1CCCC1=O)c1cccc(S(=O)(=O)Nc2ccccc2Cl)c1	none (no result: TLR4 MyD88 comp)
Cc1nc(NC(=O)c2ccc(OCC(C)C)cc2)sc1Cc1ccc2c(c1)OCO2	none
O=C(COc1ccccc1)N(Cc1ccccc1)c1nc(-c2ccccc2)cs1	MC4R barr agon 21
COc1ccc(-n2c(-c3cc(-c4ccccc4)sc3N)n[nH]c2=S)cc1	none (no result: TLR4 MyD88 comp)
CCOC(=O)C1=C(O)/C(=C/c2cc(OC)c(OC)c(OC)c2)SC1=Nc1ccc(OC)cc1	MC4R barr agon 8.3
O=C(NN=Cc1cc(=O)[nH]c(=O)[nH]1)c1ccncc1	none (no result: TLR4 MyD88 comp, beta cell repl)
COc1ccccc1NC(=O)COC(=O)c1cc2c(s1)CCC2	none (no result: TLR4 MyD88 comp)
Cc1cccn2cc(-c3ccc(NC(=O)Cc4ccccc4)cc3)nc12	MC4R barr agon 9.3
C=C(C)COc1ccc(-c2n[nH]c(C)c2-c2ccc(OC)cc2)c(O)c1	MC4R barr agon 9.6
Cc1cccc(N2CCN(C(=O)NC(C)c3ccc(F)c(F)c3)CC2)c1C (centres undefined)	none (no result: TLR4 MyD88 comp)
CC(C)COC(=O)NC1c2ccccc2Oc2ccccc21	MC4R barr agon 10 (no result: TLR4 MyD88 comp)
Cc1ccc(S(=O)(=O)CCC(=O)OCC(=O)NCc2ccc(Cl)cc2)cc1	none
CCOC(=O)c1c(NC(=O)Nc2ccccc2)sc(C)c1C	none
O=C(CCC(=O)OCc1ccc(C(=O)Oc2ccc(Cl)cc2)cc1)Nc1ccccc1	MC4R barr agon 9.6
COc1ccc(CNCCC(c2ccccc2)c2ccc3c(c2)OCO3)cc1 (centres undefined)	MC4R barr agon 9.1
CCOc1ccc(/C=C/C(=O)N2CCOCC2)cc1OC	none (no result: TLR4 MyD88 comp)
C=CCOc1ccc(C(=O)Nc2ccccc2C(=O)NCc2cccnc2)cc1	none (no result: TLR4 MyD88 comp)
O=C(Cc1ccccc1F)NC1CCCN(Cc2ccc(Cl)cc2)C1 (centres undefined)	none (no result: TLR4 MyD88 comp)
Cc1ccc(Nc2nc(N)nc(CCl)n2)c(C)c1	MC4R barr agon 15 (no result: TLR4 MyD88 comp)
COc1cccc(N2CCN(S(=O)(=O)c3cc4c(cc3Cl)NC(=O)CO4)CC2)c1	none (no result: TLR4 MyD88 comp)
CCOc1ccc(CCNC(=O)CSc2cc(=O)n(C)c3ccccc23)cc1OCC	beta cell repl 0.0
COc1cc(/C=C/C(=O)OCC(=O)Nc2oc(C)c3c(C)n[nH]c(=O)c23)ccc1OC(F)F	none (no result: TLR4 MyD88 comp)
